“Also recorded” adds a separate entry of the source. Values belong to the compound of their own block, whether it stands above or below them.
Assays:
[1] = system: CT-L activity of purified 20S human proteasomes (β5, β5i, β1i); test: Enzyme kinetics assay, CT-L activity of purified 20S proteasomes; type: biochemical; conditions: for Inhibition of the CT-L activity of purified proteasomes: purified 20S CP and IP, β5, β5i, β1i, result in words; for Activation of the CT-L activity of proteasomes: at 10 μM, purified proteasomes
In short: (§1)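 Purified human 20S constitutive and immunoproteasome (0.5 µg/mL) was preincubated with test compound for 30 min at room temperature in 20 mM Tris-HCl, 0.5 mM EDTA, 0.035% SDS. Reactions were started with a subunit-selective AMC substrate: β1 Ac-nLPnLD-AMC 100 µM; β2/β2i Boc-LRR-AMC 200 µM; β5 Ac-WLA-AMC 20 µM; β1i Ac-PAL-AMC 100 µM; β5i Ac-ANW-AMC 100 µM. AMC fluorescence (ex 360/em 460 nm) was followed for 90 min at room temperature.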

[2] = molecular target: C-L activity responsible β1 subunit of purified 20S human proteasome (Homo sapiens, UniProt P28072); test: Enzyme kinetics assay, C-L activity of purified 20S proteasome; type: biochemical; conditions: result in words
In short: as §1

[3] = system: proteasome in RPMI 8226 cell lysates (Suc-LLVY-AMC hydrolysis); test: Jump dilution reversibility assay; type: biochemical, human
In short: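 RPMI 8226 lysate (30 µg total protein) was incubated with test compound at 10 µM in 20S proteasome assay buffer for 30 min at room temperature. Baseline Suc-LLVY-AMC hydrolysis was recorded in a cuvette. The mixture was then rapidly diluted 25-fold in assay buffer (10 to 0.4 µM compound), and substrate hydrolysis was monitored for about 30 min.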

[4] = system: cancer cell lines including LNCaP prostate cancer cells; test: Cytotoxicity of G4-1 in cancer cell lines; type: cell-based, human; conditions: variety of cancer cell lines including LNCaP; 72 h
In short: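 Log-phase adherent cells were seeded at 7,000–10,000 per well; suspension RPMI 8226 cells were pelleted and seeded at 10,000 per well. Viability was read after 72 h by CellTiter Glo luminescence or CellTiter 96 Aqueous One absorbance.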

[5] = system: LNCaP tumors; test: In vivo efficacy assay, LNCaP xenograft; parameters: species or system mouse; conditions: 5 mg/kg i.p. twice a week for 4 weeks
[6] = system: proteasomal CT-L activity of RPMI 8226 cell extracts; test: CT-L activity of proteasomes in cell extracts; type: biochemical, human; conditions: result in words
In short: (§2)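 Cytosolic extracts of RPMI-8226 cells were prepared by the Kisselev and Goldberg method and used in place of purified 20S proteasome. Hydrolysis of fluorogenic substrates was measured as AMC release: Suc-LLVY-AMC for CT-L, Z-LLE-AMC for C-L and Boc-LRR-AMC for T-L activity. Fluorescence was read at excitation 360 and emission 460 nm.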

[7] = molecular target: T1, proteasomal C-L activity of RPMI 8226 cell extracts (Homo sapiens, UniProt P28072); test: C-L activity of proteasomes in cell extracts; type: biochemical; conditions: result in words
T1 sequence (P28072 1-239): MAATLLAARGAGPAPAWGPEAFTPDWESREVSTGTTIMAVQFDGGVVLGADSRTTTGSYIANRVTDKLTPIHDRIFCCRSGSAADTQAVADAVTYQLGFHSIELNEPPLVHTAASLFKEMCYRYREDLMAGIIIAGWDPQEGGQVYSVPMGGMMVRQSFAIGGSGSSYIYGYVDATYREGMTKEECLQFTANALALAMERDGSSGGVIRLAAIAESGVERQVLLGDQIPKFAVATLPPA
In short: as §2

[8] = system: proteasomal T-L activity of RPMI 8226 cell extracts; test: T-L activity of proteasomes in cell extracts; type: biochemical, human; conditions: result in words
In short: as §2

[9] = system: BxPC-3 cell lines with acquired resistance to bortezomib or carfilzomib; test: Cytotoxicity in bortezomib- or carfilzomib-resistant BxPC-3 sublines; type: cell-based, human; conditions: BxPC-3 sublines adapted to 60 nM bortezomib or 200 nM carfilzomib

Inhibition of the CT-L activity of purified proteasomes [1]: potently inhibit
SMILES: Cc1ccc(OS(=O)(=O)c2cccc(C(F)(F)F)c2)c(-c2cc(C3CCCNC3)n(CCN[C@@H]3CCNC3)n2)c1 (stereo partly shown) [G4-41]

SMILES: Cc1ccc(OS(=O)(=O)c2cccc(C(F)(F)F)c2)c(-c2cc(-c3ccccc3)n(CCN[C@@H]3CCNC3)n2)c1 [G4]
Inhibition of the CT-L activity of purified proteasomes [1]: potently inhibit; also recorded: selectively inhibits; also recorded: preferentially inhibits
Inhibition of the C-L activity (β1) of purified proteasome [2]: selectively inhibits; also recorded: preferentially inhibits

SMILES: Cc1ccc(OS(=O)(=O)c2cccc(C(F)(F)F)c2)c(-c2cc(-c3ccccc3)n(CC(=O)N[C@@H]3CCNC3)n2)c1 [G4-1]
Inhibition of proteasomal activity after preincubation ([3]; 10 μM, 30 min preincubation with RPMI 8226 cell extracts): nearly complete inhibition
Inhibitor dissociation half-life ([3]; after 25-fold dilution from 10 to 0.4 μM): approximately 3.2 min
Mode of proteasome inhibition ([3]; jump dilution, upward curvature of progress curve): reversibility
Anticancer activity against cancer cell lines [4]: good anticancer activity
Body weight of mice over the course of treatment [5]: maintained normal weight gain
Systemic toxicity in mice [5]: without apparent systemic toxicity
Tumor growth in vivo ([5]; nude mice bearing LNCaP tumors): effectively suppressed tumor growth
Inhibition of proteasomal CT-L activity of cell extracts [6]: effectively inhibit
Inhibition of the CT-L activity of purified proteasomes [1]: most potent inhibitor
Inhibition of proteasomal C-L activity of cell extracts [7]: effectively inhibit
Activity against the T-L activity of cell extracts [8]: no activity
Impact of acquired resistance to bortezomib or carfilzomib on anticancer effect [9]: not negatively impacted

Inhibition of the CT-L activity of purified proteasomes [1]: potently inhibit
SMILES: Cc1ccc(OS(=O)(=O)c2cccc(C(F)(F)F)c2)c(-c2cc(C3CCCN(C(=O)N[C@@H]4CCNC4)C3)n(CCN[C@@H]3CCNC3)n2)c1 (stereo partly shown) [G4-42]

Inhibition of the CT-L activity of purified proteasomes [1]: potently inhibit
SMILES: Cc1ccc(OS(=O)(=O)c2cccc(C(F)(F)F)c2)c(-c2cc(C3CCCCC3)n(CCN[C@@H]3CCNC3)n2)c1 [G4-40]

Activation of the CT-L activity of proteasomes [1]: up to 200%
SMILES: Cc1ccc(OS(=O)(=O)c2ccc(F)c([N+](=O)[O-])c2)c(-c2cc(-c3ccccc3)n(CCN[C@@H]3CCNC3)n2)c1 [G4–21]

Activation of the CT-L activity of proteasomes [1]: up to 200%
SMILES: CC1=C(COC(=O)Cn2nc(-c3cc(C)ccc3OS(=O)(=O)c3cccc(C(F)(F)F)c3)cc2-c2ccccc2)Cc2ccccc21 [G4-16]

— article PMC11790068 (Journal of medicinal chemistry, 2015)
